High-throughput results as filed in PubChem BioAssay.
The full list was thinned out, with hits kept by preference.
G6PDH CS: L. mesenteroides G6PDH inhibition counter-screen | 0.12% of 200,000 active | inhibition, % at 5 µM | Purified L. mesenteroides G6PDH, diaphorase/resazurin coupled fluorescence, 45 min | AID 1020
Diaphorase act: counter-screen for diaphorase-based assays: diaphorase activators and chemical reducers. Diaphorase/resazurin coupled assay, resorufin fluorescence, 16 min; active compounds read high; 1 = vehicle wells, 0 = NADH-free wells. 0.005% of 190,000 active. activation factor at 20 µM. AID 1229;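 active = diaphorase activity raised at least twofold by the compound at 20 µM; inactive = activation factor below 2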
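Test system: Clostridium kluyveri diaphorase, purified enzyme. Buffer or medium: 50 mM HEPES pH 7.4 buffer plus MgCl2 and Tween 20. Also added: 0.114 mM NADH and 0.1 mM resazurin, final amounts. Dosing: compound 20 µM once, DMSO 1%. Schedule: 16 min enzyme reaction, ambient temperature. Detection: fluorescence of resorufin, 544 nm excitation, 590 nm emission.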
PfG6PD inh: PfG6PD (Plasmodium falciparum) enzyme inhibition | PfGluPho enzyme, NADPH resazurin-diaphorase fluorescence | inhibition, % at 20 µM | 0.78% of 350,000 active;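 active = inhibition reaching at least a set limit at 20 µM in the primary screen, cut at about 59% in these data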;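 note: 0% = DMSO wells with substrate and 100% = DMSO wells lacking glucose-6-phosphate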
L major viab: reduces viability of Leishmania major promastigotes. resazurin fluorescence viability. inhibition, % at 10 µM. 9% of 200,000 active. AID 1063;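 note: promastigotes grown with compound for 44 hours at 28 °C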
Diaph inh CS: counter-screen for diaphorase-based assays: diaphorase inhibitors and chemical oxidizers; diaphorase resazurin-to-resorufin fluorescence, NADH, 16 min; bacterial (C. kluyveri) enzyme, not human; inhibition, % at 20 µM; 0.69% of 190,000 active; AID 1217;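 active = primary screen inhibition at 20 µM above a set limit, cut at about 50% in these data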;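 note: plate controls were DMSO with full reaction for no effect and wells lacking NADH for full effect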
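Test system: Clostridium kluyveri diaphorase enzyme / Quantity: diaphorase at 0.14 U/mL in enzyme working solution / Incubation: 16-min room-temperature incubation before reading / Benchmarks: NADH-free wells as positive control, DMSO-only neutral wells / Signal: resorufin fluorescence 544/590 nm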
Redox H2O2 prof: compounds producing H2O2 with reducing agent – biochemical, NIH compound library profiling, artefact control for MLSCN library redox annotation, primary screen. DTT-dependent redox cycling H2O2, phenol red/HRP absorbance; 100% = 100 µM peroxide control, 0% = buffer. 0.03% of 200,000 active. activation, % at 10 µM;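 active = activation of at least 50% relative to the plate's high and low controls in the primary single-dose screen; inactive = activation below 50%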;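 note: compound incubated with DTT at 0.8 mM final as the reducing agent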
Numbers without * were called inactive; . = no result shown. Cut-off read from the data, not from the text of the source, unless noted: active = inhibition above about 50%; inactive = the rest.

SMILES	G6PDH CS	Diaphorase act	PfG6PD inh	L major viab	Diaph inh CS	Redox H2O2 prof
Cc1ccc(C(=O)Nc2nnc(-c3ccncc3)o2)cc1	9	1	-4	53*	4	-3
Cc1ccc(SCC(=O)Nc2cccc(NC(=O)c3ccco3)c2)cc1	-1	0.9	5	77*	13	-2
CCOC(=O)C1=CN(Cc2ccc(OC)cc2)C=C(C(=O)OCC)C1c1cccs1	2	0.8	3	100*	16	-1
O=C(C1CCC(Cn2c(=S)[nH]c3ccccc3c2=O)CC1)N1CCOCC1 (stereo not given)	5	0.8	-14	-1	16	2
CC1CCCN(CCCNS(=O)(=O)c2cc(Br)cc3c2N(C(=O)C2CC2)CC3)C1 (stereo not given)	.	.	-2	.	.	.
COc1ncnc2c1ncn2CCCN1CCN(c2ccccn2)CC1	.	.	-6	.	.	.
Cc1ccc(NC(=S)N2CCN(C)CC2)c(C)c1	3	0.9	-8	-6	11	0
COc1ccccc1/C=C/C=N/n1c(-c2ccncc2)n[nH]c1=S	5	0.3	10	-9	65*	0
Cc1ccc(N2CC(C(=O)Nc3ccc(N4CCOCC4)cc3)CC2=O)cc1C (stereo not given)	.	.	-3	.	.	.
Cc1ccc(C(=O)CCC(=O)OCC(=O)N(C)c2c(N)n(Cc3ccccc3)c(=O)[nH]c2=O)cc1	.	.	1	.	.	.
N#C/C(=N\Nc1ccc(S(=O)(=O)N2CCc3ccccc32)cc1)C(N)=S	-3	0.4	-11	1	56*	0
O=C(NCCCn1ccnc1)c1nn2c(C(F)(F)F)cc(-c3ccc(Br)cc3)nc2c1Cl	-4	1.1	-3	100*	-12	0
O=C(C1CC(=O)N(C2CCCC2)C1)N1CCC(Cc2ccccc2)CC1 (stereo not given)	6	1	-19	70*	1	2
NC(=S)n1[nH]c(-c2ccc([N+](=O)[O-])cc2)c(N=Nc2cccc([N+](=O)[O-])c2)c1=O	0	0.2	29	1	79*	2
CCc1nn2c(=O)cc(COC(=O)c3ccc(SC)cc3OC)nc2s1	.	.	-2	.	.	.
CC(=O)c1sc(-c2ccc(Cl)cc2)nc1C	-1	0.9	-5	-4	5	0
Cc1ccc(Cn2c(=N)n(CC(=O)c3ccccc3)c3ccccc32)cc1	8	1.2	28	100*	-19	0
CCC(C)(C)n1nnnc1CN(Cc1ccc(Cl)cc1)Cc1ccco1	-9	0.7	57	56*	28	0
CN1CCN(c2ccc(Cl)cc2NC(=O)/C=C/c2ccc(F)cc2)CC1	-5	1	21	94*	2	-2
CC(=O)Nc1ccc(Nc2nnc(-c3ccc(C)c(S(=O)(=O)NCC4CCCO4)c3)c3ccccc23)cc1 (stereo not given)	.	.	-8	.	.	.
O=C(NN=C1C2CC3CC(C2)CC1C3)c1ccncc1	6	1	-17	-4	4	-3
COc1ccc(C(=O)c2oc3nc(C)cc(C)c3c2N)cc1	2	0.9	20	18	12	-1
Cc1cccc(C(C)(C)C)c1OCCn1ccnc1	-19	0.8	6	99*	19	2
COc1cc(CCC(=O)NNC(=O)c2ccc(C)cc2)cc(OC)c1OC	12	0.9	-20	-2	6	0
CCOc1ccccc1NC(=O)C(OC(=O)C1CC1)c1ccccc1 (stereo not given)	.	.	2	.	.	.
SMILES	G6PDH CS	Diaphorase act	PfG6PD inh	L major viab	Diaph inh CS	Redox H2O2 prof
Brc1ccc(-c2ccc(/C=N/Nc3nc4ccccc4[nH]3)o2)cc1	-17	0.9	4	80*	9	0
CCn1cc(CN2CCC(C(=O)Nc3cccc(-c4cccc(OC)c4)c3)CC2)c(C)n1	.	.	4	.	.	.
COCCNC(=O)c1cc(S(=O)(=O)N(C)C2CCCCC2)ccc1Cl	.	.	-5	.	.	.
O=C(CSc1nnc(CNC(=O)c2ccco2)o1)Nc1cccc(Cl)c1	.	.	14	.	.	.
NS(=O)(=O)c1ccc(CCNC(=O)COC(=O)CN2C(=O)C3CCCCC3C2=O)cc1 (stereo not given)	1	1	3	5	-1	-1
Cc1[nH]c2ccccc2c1CN1CCc2ccccc2C1	5	0.9	10	100*	10	0
CCOC(=O)C1=C(C)NC(C)=C(C(=O)OCC)C1c1cccs1	-11	0.9	21	46	13	0
O=C(NNC(=O)c1cc(Cl)ccc1[N+](=O)[O-])c1csc(N2CCOCC2)n1	.	.	-9	.	.	.
Cc1ccc(S(=O)(=O)NNC(=O)C(=O)NNS(=O)(=O)c2ccc(C)cc2)cc1	7	0.9	-19	9	9	-1
CC(C)(C)C(=O)Cn1c(=N)n(Cc2ccccc2Cl)c2ccccc21	0	1	4	100*	2	0
Cc1nnc2n(c1=O)N=C(c1ccc(Cl)cc1)CS2	-14	0.9	-11	80*	8	0
CC1(OC(=O)CCc2ccccc2)C(=O)C=C2C=C(c3ccc(C#N)cc3)N(Cc3ccco3)C=C2C1=O (stereo not given)	.	.	37	.	.	.
COc1ccc(OCC(O)CN2CCN(c3ccccc3)CC2)cc1 (stereo not given)	9	1.1	2	21	-15	0
O=C(Nc1cccnc1)c1cccc(NC(=O)c2ccco2)c1	-14	0.8	-6	80*	17	-3
COc1cccc(/C=C(/C(=O)OCC(N)=O)c2ccccc2)c1	3	0.8	3	13	15	-2
CC(NC(=O)C1CCC(C(=O)NC(C)c2ccccc2)CC1)c1ccccc1 (stereo not given)	.	.	-6	.	.	.
Cc1nc(NC(=O)c2ccccc2)sc1-c1csc(Nc2cccc(F)c2)n1	1	0.7	.	30	27	12
CNC(=S)N(CCc1ccc(OC)c(OC)c1)Cc1cc2c(C)cc(C)cc2[nH]c1=O	-26	0.8	24	69*	18	0
CCc1ccc(NC(=O)C(=O)NCc2ccccn2)cc1	6	0.9	-17	10	8	0
COc1cccc(CC(=O)NN2C(=O)NC3(CCCCC3)C2=O)c1	.	.	-1	.	.	.
O=C(Nc1cccc(C(F)(F)F)c1)N(Cc1ccc(Cl)cc1)CC(O)C(F)(F)F (stereo not given)	14	0.8	24	96*	16	-6
COc1cc2cc(CN(CCc3ccccc3C)C(=S)NCCCN(C)C)c(=O)[nH]c2cc1OC	-10	0.9	38	78*	10	0
CCOC(=O)C1(CC2CCCCO2)CCN(Cc2cc3ccccc3[nH]2)CC1 (stereo not given)	17	.	-2	67*	.	1
CC(OC(=O)c1ccc(Cl)nc1)C(=O)N1CCc2ccccc21 (stereo not given)	.	.	5	.	.	.
COc1cc2c(cc1NC(=O)C(C)Sc1ccc(C)cc1)oc1ccccc12 (stereo not given)	0	0.2	5	7	76*	-3
CCn1c2ccccc2c2cc(NC(=O)CSc3nnc(-c4cccc(F)c4)o3)ccc21	2	0.9	-5	4	8	0
